From ChEMBL document CHEMBL3871266, “Synthesis and cytotoxic activity of novel A-ring cleaved ursolic acid derivatives in human non-small cell lung cancer cells” (Eur J Med Chem, 2016) come the findings set out here.

The nature of experiment [1]: Cytotoxicity against human NCI-H322 spheroids assessed as reduction in cell viability measured after 96 hrs by CellTiter-Glo luminescence viability assay. The experiment is classed as functional. The settings on record: NCI-H322, 96 h. Summed up: (§1)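 Spheroids grown in round-bottom ultralow-attachment wells, 495 (H460 CTR5) or 650 (H322) cells/well. Drug exposure 96h with DMSO vehicle. CellTiter-Glo added, shaken 20 min, left 10 min, then luminescence read. IC50 by nonlinear regression; three independent experiments.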

Experiment [2] can be described thus: Cytotoxicity against human NCI-H322 cells assessed as reduction in cell viability measured after 72 hrs by CellTiter-Blue cell viability assay. The experiment is classed as functional, cell-based. Summed up:
(§2)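 Monolayer cultures in RPMI-1640 with 10% FBS at 37°C, seeded at 850 (H460 CTR5), 660 (H460 LKB1+/+) or 1780 (H322) cells/well so that the end point reaches 70–80% confluence. Treated 72h; vehicle 0.15% DMSO. CellTiter-Blue added until colour change (50–60, 80–90 or 100–120 min respectively), fluorescence read at 590 nm. IC50 by nonlinear regression; three independent experiments.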
On the technique in general: Alamar Blue is a resazurin reagent that responds to reducing activity.

Experiment [3] can be described thus: Cytotoxicity against human LKB1-positive NCI-H460 cells assessed as reduction in cell viability measured after 72 hrs by CellTiter-Blue cell viability assay. It counts as functional, cell-based. Summed up:
as §2

Experiment [4] in a line: Cytotoxicity against human NCI-H460 spheroids expressing CTR5 gene assessed as reduction in cell viability measured after 96 hrs by CellTiter-Glo luminescence viability assay. It counts as functional, cell-based. The following applies: NCI-H460, 96 h. Summed up:
as §1
On the technique in general: ATP-based viability assays read luminescence as a measure of living cells.

Experiment [5] in a line: Cytotoxicity against human NCI-H460 cells expressing CTR5 gene assessed as reduction in cell viability measured after 72 hrs by CellTiter-Blue cell viability assay. The experiment is classed as functional, cell-based. Summed up: as §2
Experiment [6] relates to NCI-H460. The experiment can be described thus: Induction of autophagy in human NCI-H460 cells expressing CTR5 gene assessed as acidic vesicular organelle formation measured after 72 hrs by acridine orange dye based flow cytometry (reference value: 91.2%). The experiment is classed as functional. Summed up: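 H460 CTR5 cells plated in 6-well plates (0.095 × 10⁵ cells/well, RPMI-1640 with 10% FBS) and treated 24 h later with vehicle (0.15% DMSO), drug at 3 or 4 μM, or medium alone for 72 h. Bafilomycin A1 was added to the untreated well 30 min before staining as negative control. Cells were stained with acridine orange for 15 min at 37°C in the dark. Flow cytometry read the red/green (FL3/FL1) ratio; three independent experiments.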
(In general: A flow cytometer gives signals particle by particle.)

Where [7] appears, read: Homo sapiens, NCI-H322, 72 h, read-out: IC50.
The mark [8] stands for this setting: Homo sapiens, NCI-H460, 72 h, read-out: IC50.

`C=C(C)[C@@H]1CC[C@]2(C)[C@H](C[C@@H](F)C34OC(=O)[C@@]5(CC[C@@H](C)[C@H](C)[C@@H]35)CC[C@]42C)[C@@]1(C)CCC(=O)NC`: the IC50 (commonly the concentration needed to halve the response being measured) in experiment [1] worked out at 12.1 µM; in experiment [2] (setting [7]), 6.8 µM; in experiment [3] (setting [8]), 6.7 µM; in experiment [4], 3 µM; in experiment [5] (setting [8]), 4.5 µM.

On to `C[C@H]1[C@H](C)CC[C@@]23CC[C@]4(C)C(OC2=O)([C@H](F)C[C@@H]2[C@@]5(C)CC[C@H](O)C(C)(C)[C@@H]5CC[C@]24C)[C@H]13`, for which the IC50 turned out to be 14.3 µM in experiment [2] (setting [7]), 18.7 µM in experiment [3] (setting [8]), 19.5 µM in experiment [4] and 19.3 µM in experiment [5] (setting [8]).

On to `C[C@H]1[C@H](C)CC[C@@]23CC[C@]4(C)C(OC2=O)([C@H](F)C[C@@H]2[C@@]5(C)CCC(=O)NC(C)(C)[C@@H]5CC[C@]24C)[C@H]13`, for which the IC50 in experiment [2] (setting [7]) was over 25 µM; in experiment [3] (setting [8]), 13.5 µM; in experiment [5] (setting [8]), over 25 µM.

With `C=C(C)[C@@H]1CC[C@]2(C)[C@H](C[C@@H](F)C34OC(=O)[C@@]5(CC[C@@H](C)[C@H](C)[C@@H]35)CC[C@]42C)[C@@]1(C)CCC(=O)NCCc1ccccc1`, the half-inhibitory concentration (IC50) in experiment [2] (setting [7]), in experiment [3] (setting [8]) and in experiment [5] (setting [8]) was over 50 µM throughout.

Turning to `C=C(C)[C@@H]1CC[C@]2(C)[C@H](C[C@@H](F)C34OC(=O)[C@@]5(CC[C@@H](C)[C@H](C)[C@@H]35)CC[C@]42C)[C@@]1(C)CCC(=O)Nc1ccccc1`, the IC50 in experiment [2] (setting [7]), in experiment [3] (setting [8]) and in experiment [5] (setting [8]) was over 50 µM each time.

Turning to `C=C(C)[C@@H]1CC[C@]2(C)[C@H](C[C@@H](F)C34OC(=O)[C@@]5(CC[C@@H](C)[C@H](C)[C@@H]35)CC[C@]42C)[C@@]1(C)CCC(=O)NCC`, the IC50 in experiment [1] came to 11.6 µM; in experiment [2] (setting [7]) it was 7.3 µM; in experiment [3] (setting [8]) it was 7.8 µM; in experiment [4], 5.7 µM; in experiment [5] (setting [8]), 5.3 µM.

Take `C=C(C)[C@@H]1CC[C@]2(C)[C@H](C[C@@H](F)C34OC(=O)[C@@]5(CC[C@@H](C)[C@H](C)[C@@H]35)CC[C@]42C)[C@@]1(C)CCC(=O)NCc1ccc(C)cc1`: the IC50 in experiment [2] (setting [7]), in experiment [3] (setting [8]) and in experiment [5] (setting [8]) was over 50 µM throughout.

As to `CO/C1=C\C(C)=C\[C@@H](C)[C@@H](O)[C@@H](C)C/C(C)=C/C=C/[C@H](OC)[C@@H]([C@@H](C)[C@@H](O)[C@H](C)[C@@]2(O)C[C@@H](O)[C@H](C)[C@@H](C(C)C)O2)OC1=O` [BAFILOMYCIN A1], the Activity in experiment [6] was 100%.

For `C=C(C)[C@@H]1CC[C@]2(C)[C@H](C[C@@H](F)C34OC(=O)[C@@]5(CC[C@@H](C)[C@H](C)[C@@H]35)CC[C@]42C)[C@@]1(C)CCC(N)=O`, the IC50 in experiment [2] (setting [7]) came out at 24.1 µM; in experiment [3] (setting [8]) it was 21.8 µM; in experiment [5] (setting [8]), 23 µM.

As for `C=C(C)[C@@H]1CC[C@]2(C)[C@H](C[C@@H](F)C34OC(=O)[C@@]5(CC[C@@H](C)[C@H](C)[C@@H]35)CC[C@]42C)[C@@]1(C)CCC(=O)O`, the 50% inhibitory concentration (IC50) in experiment [2] (setting [7]), in experiment [3] (setting [8]) and in experiment [5] (setting [8]) was over 50 µM in each case.

`C=C(C)[C@@H]1CC[C@]2(C)[C@H](C[C@@H](F)C34OC(=O)[C@@]5(CC[C@@H](C)[C@H](C)[C@@H]35)CC[C@]42C)[C@@]1(C)CCC(=O)NCCc1ccccc1OC`: the IC50 in experiment [2] (setting [7]), in experiment [3] (setting [8]) and in experiment [5] (setting [8]) was over 50 µM throughout.

Take `C=C(C)[C@@H]1CC[C@]2(C)[C@H](C[C@@H](F)C34OC(=O)[C@@]5(CC[C@@H](C)[C@H](C)[C@@H]35)CC[C@]42C)[C@@]1(C)CCC(=O)NCc1ccc(F)cc1`: the IC50 in experiment [2] (setting [7]), in experiment [3] (setting [8]) and in experiment [5] (setting [8]) was over 50 µM in each case.

For `C[C@H]1[C@H](C)CC[C@@]23CC[C@]4(C)C(OC2=O)([C@H](F)C[C@@H]2[C@@]5(C)CCC(=O)OC(C)(C)[C@@H]5CC[C@]24C)[C@H]13`, the concentration for half-maximal inhibition (IC50) entry in experiment [2] (nci-h322), in experiment [3] (nci-h460) and in experiment [5] (nci-h460) was “Nd(Insoluble)” in each case.

As to `C=C(C)[C@@H]1CC[C@]2(C)[C@H](C[C@@H](F)C34OC(=O)[C@@]5(CC[C@@H](C)[C@H](C)[C@@H]35)CC[C@]42C)[C@@]1(C)CCC#N`, the IC50 in experiment [2] (setting [7]), in experiment [3] (setting [8]) and in experiment [5] (setting [8]) was over 17 µM in each case.

With `C[C@H]1[C@H](C)CC[C@@]23CC[C@]4(C)C(OC2=O)([C@H](F)C[C@@H]2[C@@]5(C)CCC(=O)C(C)(C)[C@@H]5CC[C@]24C)[C@H]13`, the half-inhibitory concentration (IC50) in experiment [2] (setting [7]), in experiment [3] (setting [8]) and in experiment [5] (setting [8]) was over 50 µM in each case.

On to `C=C(C)[C@@H]1CC[C@]2(C)[C@H](C[C@@H](F)C34OC(=O)[C@@]5(CC[C@@H](C)[C@H](C)[C@@H]35)CC[C@]42C)[C@@]1(C)CCC(=O)NCCc1cccc(Cl)c1`, for which the IC50 in experiment [2] (setting [7]), in experiment [3] (setting [8]) and in experiment [5] (setting [8]) was over 50 µM each time.

For the compound `C[C@H]1[C@H](C)CC[C@]2(C(=O)O)CC[C@]3(C)C(=CC[C@@H]4[C@@]5(C)CC[C@H](O)C(C)(C)[C@@H]5CC[C@]43C)[C@H]12` [URSOLIC ACID], the IC50 in experiment [1] came to 18.2 µM; in experiment [2] (setting [7]), 15.3 µM; in experiment [3] (setting [8]) it was 21.1 µM; in experiment [4] it was 30.8 µM; in experiment [5] (setting [8]), 14.8 µM.
